Bioassay records deposited in PubChem BioAssay by several laboratories.
This is a sample that favours compounds with a hit; in the whole collection about 1.8% have one here.
EBI2 block: EBI2 (human) antagonism; hit rate 0.81% among 360,000; P32249; inhibition, % at 5 µM; EBI2 beta-arrestin recruitment, luminescence, 7a,25-OHC stimulated; in the data active = inhibition above about 38%;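 also: enzyme fragment complementation signal reports receptor beta-arrestin coupling in cells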
CCR6 antag: CCR6 (human) receptor antagonism; inhibition, % at 20 µM; CHO-K1 CCR6 PathHunter beta-arrestin, luminescence, CCL20-stimulated; P51684; hit rate 0.49% among 340,000;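 active = compounds whose inhibition of the agonist-driven luminescence signal at 20 µM reaches about 50%, limit read from the data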;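 also: cells stimulated with CCL20 at 14 nM final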
CXCR6 block: inhibitors of human CXCR6 receptor. O00574. CHO-K1 PathHunter CXCR6 beta-arrestin, luminescence. hit rate 0.36% among 360,000. inhibition, % at 20 µM; in the data active = inhibition above about 34%, passing the limit was not always enough;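 also: antagonist mode with CXCL16 agonist at 10 nM final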
B2AR ag: activates human beta-2 adrenergic receptor causing internalization; Am2.2-beta2AR cells, FAP receptor internalization, flow cytometry; response, % (test concentration not listed); hit rate 0.43% among 340,000; AID 504454;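 active = response above a set limit, near 3 SD of response in nonfluorescent compounds, cut at about 42% in these data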
Target sequence (P07550 whole entry, looked up): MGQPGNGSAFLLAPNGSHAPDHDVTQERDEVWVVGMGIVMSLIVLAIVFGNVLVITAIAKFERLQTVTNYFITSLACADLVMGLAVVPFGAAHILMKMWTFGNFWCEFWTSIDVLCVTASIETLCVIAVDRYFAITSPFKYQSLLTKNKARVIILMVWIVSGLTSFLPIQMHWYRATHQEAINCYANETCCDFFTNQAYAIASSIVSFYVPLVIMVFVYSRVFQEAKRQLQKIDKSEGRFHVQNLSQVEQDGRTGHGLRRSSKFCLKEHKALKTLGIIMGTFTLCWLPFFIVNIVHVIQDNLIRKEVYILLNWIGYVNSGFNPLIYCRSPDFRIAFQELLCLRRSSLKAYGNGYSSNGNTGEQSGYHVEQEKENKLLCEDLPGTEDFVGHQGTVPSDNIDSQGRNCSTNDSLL
APJ antagonist: blocks the human apelin receptor APJ | P35414 | CHO-K1 APJ beta-arrestin complementation, luminescence | inhibition, % at 20 µM | hit rate 0.32% among 330,000 | AID 2521;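 active = inhibition above about 40% at 20 µM, limit read from the data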;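 also: cells challenged with 10 nM apelin-13 agonist together with compound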
APJ agonist: APJ receptor agonism; P35414; CHO-K1 APJ PathHunter beta-arrestin, luminescence; 0% DMSO wells, 100% apelin; activation, % at 20 µM; hit rate 0.11% among 330,000; AID 2520;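 active = activation more than six SD over the plate average, tested at 20 µM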
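Assay system: CHO-K1 APJ beta-arrestin complementation cell line / Compound: single test compound dose, 20 µM final, 1% DMSO / Times: overnight seeding, 90 min compound at 25 °C, 1 h detection / Technique: beta-gal luminescence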
EBI2 conf: EBI2 (human) antagonism, single concentration confirmation; EBI2 beta-arrestin luminescence, 7a,25-OHC antagonism; inhibition, % at 5 µM; AID 651997; shares compounds with EBI2 block; hit rate 29% among 2,400;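 active = inhibition of at least 50%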
EBI2 agonist: counter-screen for EBI2 antagonists: EBI2 agonist activity. shares compounds with EBI2 block. EBI2-expressing cells, agonist mode, luminescence, 60 min; 0% vehicle, 100% 7α,25-dihydroxycholesterol control. 2,400 tested, under 10 active. activation, % at 5 µM. AID 652000;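 active = activation of at least 50%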
bGal cs: counter-screen for EBI2 antagonists: E. coli beta-galactosidase inhibition; shares compounds with EBI2 block; purified beta-galactosidase, luminescent Galacton Star, 15 min; inhibition, % at 5 µM; hit rate 1% among 2,400;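 active = replicate-average signal at least 3 plate SD below neutral wells, shown as high inhibition, flagging enzyme-inhibiting false positives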;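 also: higher means stronger loss of beta-gal luminescence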
A number is an active result; i = inactive; nt = no result shown; ! = not active in a repeat.

SMILES	EBI2 block	CCR6 antag	CXCR6 block	B2AR ag	APJ antagonist	APJ agonist	EBI2 conf	EBI2 agonist	bGal cs
CSc1ccc(/C=C/C(=O)c2ccc(NC(=O)Cc3ccccc3)cc2)cc1	92	i	i	i	i	i	80	i	i
Cc1ccc(S(=O)(=O)Nc2ccccc2F)cc1C(=O)NNC(=O)c1ccccc1O	i	i	i	i	i	i	nt	nt	nt
C=CCNc1ncnc2c1ncn2[C@H]1CN(Cc2ccccc2)C[C@@H](COC(C)=O)O1	i	nt	i	nt	nt	nt	nt	nt	nt
Cc1ccc(S(=O)(=O)N2CCN(C(=O)c3ccc(-n4cncn4)c([N+](=O)[O-])c3)CC2)c(C)c1	63.5	nt	i	nt	nt	nt	i	i	i
Cc1c(C(=O)N2CCCCC2)oc2ccc(Br)cc12	i	i	i	i	i	i	nt	nt	nt
Cc1cccc(-c2cccc3nccn23)c1	i	nt	i	nt	nt	nt	nt	nt	nt
Cc1ccc2oc(=O)c3cnn(CC(=O)N(CCC(C)C)Cc4ccco4)c3c2c1	86.5	i	i	i	i	i	76.2	i	i
COC(=O)/C=C1\C(=O)N(c2nc3ccc(OC)cc3s2)C(=S)N1c1ccc(F)cc1	nt	nt	nt	nt	i	i	nt	nt	nt
Cc1ccc(C2=NNC(=O)C(c3ccc(Cl)cc3)C2)cc1 (centres undefined)	53	i	i	i	i	i	i	i	i
COc1cccc(C(=O)N2CCOCC2)c1OC	i	i	i	i	i	i	nt	nt	nt
CCOc1ccc(OCC)c(NC(=O)CN(c2ccc(OC)cc2)S(=O)(=O)c2c(C)noc2C)c1	69.3	i	i	i	i	i	i	i	i
C[C@H](c1ccccc1)N1C[C@H](COCc2ccccc2)Oc2cc(N3CCC[C@H]3C(N)=O)ccc2S1(=O)=O	i	nt	i	nt	nt	nt	nt	nt	nt
CCN(C)C1CN(Cc2cn(CCCOC)nn2)S(=O)(=O)C1 (centres undefined)	i	nt	i	nt	nt	nt	nt	nt	nt
Cc1ccccc1-n1nc(C(=O)c2cccs2)cc(-c2nc3ccccc3[nH]2)c1=N	i	i	i	i	i	i	nt	nt	nt
Cc1nn(-c2ccccc2)c(Cl)c1CN(C(=O)CCl)c1ccc(Cl)cc1	i	i	i	i	nt	nt	nt	nt	nt
O=C(CN(C(=O)c1csnn1)c1cccc(F)c1)NCc1ccc2c(c1)OCO2	i	i	i	i	i	i	nt	nt	nt
Cc1cc(Cl)ccc1Oc1ncnc2oc(-c3ccccc3)cc12	53	i	i	i	i	i	i	i	i
Cc1ccc(NC(=O)CNC(=O)c2ccco2)cc1	i	i	i	i	i	i	nt	nt	nt
CC(C)(C)CC(C)(C)NC(=O)CSCC(=O)Nc1ccc2ccccc2c1	71	i	i	i	i	i	i	i	i
COc1cc(CN2CCN(C(=O)c3ccc(-c4ccccc4)cc3)CC2)cc(OC)c1OC	48	i	i	i	i	i	i	i	i
N#Cc1ccc(C23CC4(C2)[C@H](CN(Cc2cccnc2)[C@@H]4c2ccccc2)C3c2ccccc2)cc1 (some centres undefined)	71.6	i	i	i	i	i	i	i	i
COc1cc(NC(=O)CN(C)S(=O)(=O)c2cccs2)cc(OC)c1	i	i	i	i	i	i	nt	nt	nt
C/C(=N\NC(=O)Cc1csc(N2CCOCC2)n1)c1ccccc1	i	i	i	i	i	i	nt	nt	nt
CSc1ccc(/C=C/C(=O)c2ccc(NC(=O)C(C)C)cc2)cc1	75	i	i	i	i	i	66	i	i
C/C(=N\NC(=O)c1ccc2ccccc2c1)c1cccs1	i	i	i	i	i	i	nt	nt	nt
SMILES	EBI2 block	CCR6 antag	CXCR6 block	B2AR ag	APJ antagonist	APJ agonist	EBI2 conf	EBI2 agonist	bGal cs
CCOC(=O)c1ccc(N=c2sc(C(=O)OC)cc(=O)n2CCCN2CCOCC2)cc1	68	i	i	i	i	i	67!	i	i
O=C(NCc1ccncc1)C1CCN(S(=O)(=O)c2ccc(F)cc2)CC1	i	i	i	i	i	i	nt	nt	nt
CCCCCCc1cc2cc(C(=O)NCc3ccccc3)c(=N)oc2cc1O	i	i	i	i	i	i	nt	nt	nt
CCS(=O)(=O)N1CCC(C(=O)N2CCN(Cc3ccccc3)CC2)CC1	i	i	i	i	i	i	nt	nt	nt
CN1CCN(C(=O)/C=C/c2ccccc2)CC1	45	i	i	i	i	i	i	i	i
COC(=O)[C@@]12C[C@@H](CC(=O)N3CCN(C(=O)c4ccco4)CC3)C(=O)N(Cc3cccc4ccccc34)C1=CCC(C)(C)C2	i	nt	nt	nt	nt	nt	nt	nt	nt
CC(=O)Nc1ccccc1NC(=O)c1cccc2ccccc12	i	i	i	i	i	i	nt	nt	nt
Cc1c(C(=O)N2CCN(S(=O)(=O)c3ccccc3)CC2)oc2ccc(Br)cc12	57.6	i	i	i	i	i	i	i	i
COc1cccc(CN2CCN(C(=O)c3ccc(-c4ccccc4)cc3)CC2)c1	78	i	i	i	i	i	i	i	i
CC(C#N)(NC(=O)CN1CCN(S(=O)(=O)c2ccccc2C#N)CC1)C1CC1 (centres undefined)	i	i	i	i	i	i	nt	nt	nt
C/C(=N\NC(N)=S)c1ccc2c(c1)OCCO2	i	i	i	i	i	i	nt	nt	nt
COCCN(C(=O)CSc1cc(C)c2ccccc2n1)c1c(N)n(CC(C)C)c(=O)[nH]c1=O	i	i	i	i	i	i	nt	nt	nt
COc1ccc(-c2nnc(SCc3nnc(-c4ccc(Cl)cc4)o3)n2-c2ccccc2)cc1	74	i	i	i	i	i	i	i	i
CCOC(=O)/C(=C\c1ccc(N2CCC(c3ccccc3)=N2)cc1)C(C)=O	48	i	i	i	nt	nt	53	i	i
O=C(Nc1cccc(C(F)(F)F)c1)N1CCC(c2nc(-c3ccc(F)cc3)no2)CC1	43	i	i	i	i	i	i	i	i
CCn1c(SCC(=O)NNC(=O)c2ccc(OC)cc2)nnc1-c1cccnc1	59	i	i	i	i	i	i	i	i
Cc1ccc(C)c(S(=O)(=O)N2CCN(CC(=O)Nc3ccc4c(c3)CCC4)CC2)c1	47.0	i	i	i	i	i	i	i	i
O=C(/C=C/c1ccccc1)N1CCN(CC(O)COc2ccccc2)CC1 (centres undefined)	82	i	i	i	i	i	54	i	i
COc1cc(OC)cc(-c2nnc(NC(=O)c3ccc4c(c3)OCCO4)o2)c1	i	i	i	i	i	i	nt	nt	nt
CN1CCN(C(=O)/C=C\c2ccc(Cl)cc2)CC1	88	i	i	i	i	i	66	i	i
